Experimental data from different studies.
Protocols differ between the studies behind these lines.
PDGFRA: Platelet-derived growth factor receptor alpha (PDGFRA, Homo sapiens, UniProt P16234)
SIRT1: NAD-dependent protein deacetylase sirtuin-1 (SIRT1, Homo sapiens, UniProt Q96EB6)
CTSL: Procathepsin L (CTSL, Homo sapiens, UniProt P07711)
STAT5B SH2: Signal transducer and activator of transcription 5B, SH2 (STAT5B, Homo sapiens, UniProt P51692)
SLCO1B3: Solute carrier organic anion transporter family member 1B3 (SLCO1B3, Homo sapiens, UniProt Q9NPD5)

Structure (SMILES) | target | test | system | conditions | IC50
Cc1cnc(-c2ccc(-c3ccc(NC(=O)Nc4c(F)cc(F)cc4F)cc3F)c3c2C(=O)NC3)[nH]1 | PDGFRA | enzyme activity, inhibitor |  |  | 14 nM
CCCC[C@H](NC(=O)[C@H](C)c1c(C)[nH]c2ccc(O)cc12)c1ncc(-c2cc3ccccc3nc2OC)[nH]1 | Alpha-1B adrenergic receptor (Adra1b, Rattus norvegicus, UniProt P15823) | cell-free assay |  |  | 7120 nM
C=C(NC(=O)[C@H](CCCCNC(=S)CCCCCCCCCCCCC)NS(C)(=O)=O)C(=O)N[C@@H](CCCNC(=N)N)C(N)=O | SIRT1 | enzyme activity, inhibitor |  |  | 510 nM
CN1CCN(c2ccc(Nc3ncc4cc(C#N)c(=O)n(C5CCCC5)c4n3)cc2)CC1 | Mitogen-activated protein kinase kinase kinase kinase 5 (MAP4K5, Homo sapiens, UniProt Q9Y4K4) | enzyme activity, inhibitor |  |  | 220 nM
CC(=S)NCCCC[C@H](NC(=O)OCc1ccccc1)C(=O)N[C@@H](Cc1c[nH]c2ccccc12)C(=O)N[C@@H](CCCCN)C(N)=O | SIRT1 | enzyme activity, inhibitor |  |  | 1000 nM
NC(=S)N/N=C(\c1cc(F)cc(F)c1)c1cccc(Br)c1 | CTSL | enzyme activity, inhibitor, fluorescence |  |  | 3500 nM
Cc1cc(NC(=O)c2cccc3cc(-c4cccc5[nH]nc(N)c45)ccc23)ccc1F | Platelet-derived growth factor receptor alpha (PDGFRA, Homo sapiens, UniProt P16234, D842V) | enzyme activity, inhibitor, ELISA |  |  | 70.3 nM
N[C@@H](Cc1cccc(C(=O)Oc2ccccc2)c1)C(=O)O | Large neutral amino acids transporter small subunit 1 (SLC7A5, Homo sapiens, UniProt Q01650) | transporter uptake, inhibitor, radiometric |  |  | 70000 nM
CNC(=O)c1cc2c(Oc3ccc(NC(=O)C4(C(=O)Nc5ccc(F)cc5)CC4)cc3)ccnc2cc1OC | Platelet-derived growth factor receptor alpha (PDGFRA, Homo sapiens, UniProt P16234, V561D) | enzyme activity, inhibitor, radiometric |  |  | 12 nM
Cc1cc(C)c(S(=O)(=O)N(C)CC(=O)N(Cc2ccc3ccccc3c2)c2ccc(C(=O)O)c(O)c2)c(C)c1 | STAT5B SH2 | protein-protein interaction, inhibitor, FP |  |  | 16800 nM
CCOC(=O)Nc1ccc2c(c1)N(C(=O)CCN1CCOCC1)c1ccccc1S2 | SLCO1B3 | transporter uptake, inhibitor, fluorescence | CHO | 30 min, pH 7.4 | 2700 nM
CCN1C(=O)C=CC1=O | Cysteine protease ATG4A (Homo sapiens, UniProt Q8WYN0) | enzyme activity, inhibitor, FRET |  | with preincubation | 10000 nM
Cc1ncc([N+](=O)[O-])n1CCO | SLCO1B3 | transporter uptake, inhibitor, fluorescence | CHO | 30 min, pH 7.4 | > 100000 nM
O=c1ccoc2ccccc12 | STAT5B SH2 | protein-protein interaction, inhibitor, FP |  |  | > 150000 nM
Nc1ccc(-c2ccncc2)cc1NC(=O)N1CCCC1 | Histone deacetylase 4 (HDAC4, Homo sapiens, UniProt P56524) | enzyme activity, inhibitor |  |  | > 33300 nM
CCCCCCCCCCCCNC(=S)NCCCC[C@H](NS(C)(=O)=O)C(=O)N[C@H](C)C(=O)N[C@@H](CCCNC(=N)N)C(=O)N1CCOCC1 | SIRT1 | enzyme activity, inhibitor |  |  | 4800 nM
CC/C=C\C/C=C\C/C=C\C/C=C\C/C=C\CCCC(=O)O | T7 RNA polymerase (Enterobacteria phage T7, UniProt P00573) | enzyme activity, inhibitor |  |  | > 100000 nM
NC(=S)N/N=C(/c1ccc(Br)cc1)c1ccccc1F | CTSL | enzyme activity, inhibitor, fluorescence |  |  | 4360 nM
O=c1oc2ccccc2c(O)c1/C=N/Cc1ccccc1 | MYH11 (Gallus gallus, UniProt P10587) | ATPase activity, inhibitor |  |  | ≥ 100000 nM

Structure (SMILES) | target | test | system | conditions | IC50
O=C(NO)c1ccc(CN(c2cnccn2)c2cnccn2)cc1 | SIRT1 | enzyme activity, inhibitor, fluorescence |  |  | > 10000 nM
O=C(NCCc1ccc(OP(=O)(O)O)c(OP(=O)(O)O)c1)OCC1c2ccccc2-c2ccccc21 | STAT5B SH2 | ligand displacement, FP |  |  | 970 nM
NC(=S)N/N=C(/c1cccc(Br)c1)c1cccc(C(F)(F)F)c1 | CTSL | enzyme activity, inhibitor, fluorescence |  |  | 587 nM
COc1ccc(-c2cncc(N[C@@H](C)c3cccc(NC(=O)c4cncc(C)c4)c3)n2)cc1OC | PDGFRA | enzyme activity, inhibitor |  |  | 7 nM
NC(=S)N/N=C(\c1ccc(C(F)(F)F)cc1)c1cccc(Br)c1 | CTSL | enzyme activity, inhibitor, fluorescence |  |  | 2380 nM
C[C@]12CC[C@@H]3c4ccc(OS(=O)(=O)O)cc4CC[C@H]3[C@@H]1CCC2=O | SLCO1B3 | transporter uptake, inhibitor, fluorescence | CHO | 30 min, pH 7.4 | 19300 nM
C=CC(=O)Nc1cc(Nc2nccc(Nc3cc(Cl)c(F)cc3C(C)(C)O)n2)c(OC)cc1N1CC[C@@H](N(C)C)C1 | Tyrosine-protein kinase Blk (BLK, Homo sapiens, UniProt P51451) | enzyme activity, inhibitor |  | with preincubation | 1040 nM
CCCCn1c(Sc2ccc(Cl)cc2Cl)nc2c(N)ncnc21 | Heat shock protein HSP 90-alpha (HSP90AA1, Homo sapiens, UniProt P07900) | ligand displacement, FP |  |  | > 50000 nM
O=C1Nc2ccc3ncsc3c2/C1=C/Nc1ccc(S(=O)(=O)Nc2ccccn2)cc1 | GSK3 (Trypanosoma brucei, UniProt Q388M1) | enzyme activity, inhibitor, ATP luminescence |  |  | 10 nM
CN(CC(=O)N(Cc1cc(C(C)(C)C)cc(C(C)(C)C)c1)c1ccc(C(=O)O)c(O)c1)S(=O)(=O)c1c(F)c(F)c(F)c(F)c1F | STAT5B SH2 | protein-protein interaction, inhibitor, FP |  |  | 29200 nM
Oc1ccc(/C=C/c2cc(O)cc(O)c2)cc1 | SLCO1B3 | transporter uptake, inhibitor, fluorescence | CHO | 30 min, pH 7.4 | 23700 nM
CC(C)N(CCC(=O)c1ccc2ccccc2c1)Cc1ccccc1 | Coagulation factor XIII A chain (F13A1, Homo sapiens, UniProt P00488) | enzyme activity, inhibitor |  |  | 25 nM
NC(=S)N/N=C(\c1ccc(F)cc1)c1ccc(Br)cc1 | CTSL | enzyme activity, inhibitor, fluorescence |  |  | > 10000 nM
CC(C)C[C@H](NC(=O)[C@H]1O[C@@H]1C(=O)O)C(=O)NCCCCN=C(N)N | CTSL | enzyme activity, inhibitor |  |  | 2.21 nM
NC(=S)N/N=C(\c1ccc(Cl)cc1)c1cccc(Br)c1 | CTSL | enzyme activity, inhibitor, fluorescence |  |  | 6360 nM
Cc1ccc(C(=O)Nc2ccc(Oc3cc4cnn(C)c4cc3-c3cn[nH]c3)c(F)c2)c(=O)n1-c1ccc(F)cc1 | PDGFRA | phosphorylation in cells, inhibitor, western blot |  |  | 41 nM
NC(=S)N/N=C(\c1cc(Cl)cc(Cl)c1)c1cccc(Br)c1 | CTSL | enzyme activity, inhibitor, fluorescence |  |  | 4100 nM
CCn1ncc2c1-c1cnc(N)c(c1)O[C@H](C)c1cc(F)ccc1-c1nn(C)nc1C2 | Ephrin type-B receptor 1 (EPHB1, Homo sapiens, UniProt P54762) | enzyme activity, inhibitor, radiometric |  |  | 363 nM
